According to ChEMBL document CHEMBL1151742, “Design, synthesis, and characterization of high-affinity, systemically-active galanin analogues with potent anticonvulsant activities” (J Med Chem, 2008):
pKd, pKi: −log10 of the molar value. Values belong to the molecule of their own block, whether it stands above or below them. Calls of active or inactive are those of the source. The rule behind the calls is not given here.

Legend:
[1] = system: Mus musculus; assay: Anticonvulsant activity in CF1 mouse assessed as inhibition of 6 Hz corneal stimulation-induced limbic seizures at 4 mg/kg, ip administered 120 mins before 6 Hz corneal stimulation; type: functional, organism-based; parameters: dose 4 mg/kg; conditions: Limbic system
Procedure, shortened: (§1)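 Each analogue given ip at 4 mg/kg to five groups of CF-1 mice (n = 4 per group), one group per time point. Seizure challenge was 6 Hz corneal stimulation (32 mA for 3 s, corneal electrodes) at 15, 30, 60, 120 or 240 min after dosing. A mouse without a limbic seizure (jaw chomping, vibrissae twitching, forelimb clonus, Straub tail) was counted as protected.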

[2] = Partition coefficient, log D at pH 7.4 by shake-flask method; type: physicochemical; conditions: octanol/water
Procedure, shortened: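 Shake-flask partitioning between water-saturated n-octanol and PBS pH 7.4. Peptide (0.4 mg) was reconstituted in 1 mL PBS, or in octanol if poorly water-soluble. Octanol peptide was taken as total minus aqueous, and logD = log([octanol]/[aqueous]). Four independent preparations per analogue.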

[3] = target: T1, Galanin receptor type 1 (Homo sapiens, UniProt P47211); assay: Displacement of europium-labeled galanin from human GalR1 expressed in HEK293 EBNA cells; type: cell-based
T1 sequence (P47211 whole entry): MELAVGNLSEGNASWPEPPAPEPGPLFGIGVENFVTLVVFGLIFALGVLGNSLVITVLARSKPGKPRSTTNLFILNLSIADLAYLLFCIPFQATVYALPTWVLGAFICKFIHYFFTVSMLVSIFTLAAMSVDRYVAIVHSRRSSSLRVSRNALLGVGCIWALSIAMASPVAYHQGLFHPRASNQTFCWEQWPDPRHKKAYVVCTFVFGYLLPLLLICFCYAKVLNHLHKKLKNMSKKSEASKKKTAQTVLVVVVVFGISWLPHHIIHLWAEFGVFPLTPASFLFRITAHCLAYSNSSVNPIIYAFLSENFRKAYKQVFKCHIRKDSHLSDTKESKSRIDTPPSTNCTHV

[4] = target: T2, Galanin receptor type 2 (Homo sapiens, UniProt O43603); assay: Displacement of europium-labeled galanin from human GalR2 expressed in CHO-K1 cells; type: cell-based
T2 sequence (O43603 whole entry): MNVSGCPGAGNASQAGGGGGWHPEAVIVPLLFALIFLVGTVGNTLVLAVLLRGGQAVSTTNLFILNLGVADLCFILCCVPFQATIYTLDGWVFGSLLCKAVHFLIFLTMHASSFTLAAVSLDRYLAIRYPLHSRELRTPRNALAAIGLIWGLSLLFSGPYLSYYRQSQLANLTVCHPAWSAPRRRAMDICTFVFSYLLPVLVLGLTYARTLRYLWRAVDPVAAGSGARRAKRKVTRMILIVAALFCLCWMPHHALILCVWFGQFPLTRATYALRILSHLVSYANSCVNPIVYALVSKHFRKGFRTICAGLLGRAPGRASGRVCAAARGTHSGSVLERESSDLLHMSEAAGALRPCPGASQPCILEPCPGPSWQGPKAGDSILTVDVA

[5] = system: Mus musculus; assay: Anticonvulsant activity in CF1 mouse assessed as inhibition of 6 Hz corneal stimulation-induced limbic seizures at 4 mg/kg, ip administered 15 mins before 6 Hz corneal stimulation; type: functional, organism-based; parameters: dose 4 mg/kg; conditions: Limbic system; procedure, shortened: as §1
[6] = Metabolic stability in rat serum assessed as half life at pH 7.5; type: ADME, cell-free
Procedure, shortened: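 Peptide (final 20 µM) was incubated in 25% rat serum with 0.1 M Tris-HCl pH 7.5 at 37 °C, serum pre-warmed 10 min. Aliquots taken up to 8 h were quenched with 15% TCA in 40% isopropanol, held 15 min at -20 °C and centrifuged. Intact peptide was measured by reversed-phase HPLC peak area, and half-life was calculated from the disappearance.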

[7] = system: Mus musculus; assay: Anticonvulsant activity in CF1 mouse assessed as inhibition of 6 Hz corneal stimulation-induced limbic seizures at 4 mg/kg, ip administered 240 mins before 6 Hz corneal stimulation; type: functional, organism-based; parameters: dose 4 mg/kg; conditions: Limbic system; procedure, shortened: as §1
[8] = system: Mus musculus; assay: Anticonvulsant activity in CF1 mouse assessed as inhibition of 6 Hz corneal stimulation-induced limbic seizures at 4 mg/kg, ip administered 60 mins before 6 Hz corneal stimulation; type: functional, organism-based; parameters: dose 4 mg/kg; conditions: Limbic system; procedure, shortened: as §1
[9] = system: Mus musculus; assay: Anticonvulsant activity in CF1 mouse assessed as inhibition of 6 Hz corneal stimulation-induced limbic seizures at 4 mg/kg, ip administered 30 mins before 6 Hz corneal stimulation; type: functional, organism-based; parameters: dose 4 mg/kg; conditions: Limbic system; procedure, shortened: as §1
[10] = target: T2, Galanin receptor type 2; assay: Binding affinity to human GalR2
[11] = target: T3, Galanin receptor type 3 (Homo sapiens, UniProt O60755); assay: Binding affinity to human GalR3
T3 sequence (O60755 whole entry): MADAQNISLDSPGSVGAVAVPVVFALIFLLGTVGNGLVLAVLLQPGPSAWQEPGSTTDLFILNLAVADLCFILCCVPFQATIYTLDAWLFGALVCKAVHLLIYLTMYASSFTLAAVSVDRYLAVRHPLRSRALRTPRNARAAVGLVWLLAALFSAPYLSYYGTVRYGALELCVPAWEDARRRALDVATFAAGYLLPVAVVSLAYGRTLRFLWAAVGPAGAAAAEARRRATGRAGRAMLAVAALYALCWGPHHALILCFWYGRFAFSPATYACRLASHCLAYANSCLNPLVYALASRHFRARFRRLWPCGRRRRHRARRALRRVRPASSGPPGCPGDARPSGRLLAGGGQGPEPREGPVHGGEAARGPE

[12] = system: Mus musculus; assay: Anticonvulsant activity in ip dosed CF1 mouse assessed as inhibition of 6 Hz corneal stimulation-induced limbic seizures; type: functional; conditions: CF1, Limbic system
[13] = Toxicity in CF1 mouse assessed as motor function by rotarod test; type: organism-based; conditions: in vivo
[14] = system: Mus musculus; assay: Anticonvulsant activity in intracerebroventricularly dosed pharmacoresistant epilepsy CF1 mouse model; type: functional
Procedure, shortened: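 Intracerebroventricular injection in mice, followed by the 6 Hz seizure model (32 mA). ED50 was determined in nmole with 95% CI.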

Molecule: CCCCCCCCCCCCCCCC(=O)NCCCC[C@H](NC(=O)[C@H](C)NC(=O)[C@H](Cc1cnc[nH]1)NC(=O)[C@@H]1CCCN1C(=O)CNC(=O)[C@H](CC(C)C)NC(=O)[C@H](CC(C)C)NC(=O)[C@H](Cc1ccc(O)cc1)NC(=O)CNC(=O)[C@H](C)NC(=O)[C@H](CO)NC(=O)[C@H](CC(N)=O)NC(=O)[C@H](CC(C)C)NC(=O)[C@@H](NC(=O)[C@H](Cc1c[nH]c2ccccc12)NC(=O)CNC)[C@@H](C)O)C(N)=O
- Activity [8]: inactive
- Activity [1]: inactive
- logD [2]: 1.55
- Activity [9]: inactive
- pKi [4]: 6.80
- Activity [5]: inactive
- half-life [6]: > 10 h
- Activity [7]: inactive

Molecule: CC(C)C[C@H](NC(=O)[C@H](CC(C)C)NC(=O)[C@H](Cc1ccc(O)cc1)NC(=O)CNC(=O)[C@H](C)NC(=O)[C@H](CO)NC(=O)[C@H](CC(N)=O)NC(=O)[C@H](CC(C)C)NC(=O)[C@@H](NC(=O)[C@H](Cc1c[nH]c2ccccc12)NC(=O)CN)[C@@H](C)O)C(=O)NCC(=O)N1CCC[C@H]1C(=O)N1CCC[C@H]1C(=O)N1CCC[C@H]1C(=O)NCC(=O)N[C@@H](Cc1ccccc1)C(=O)N[C@@H](CO)C(=O)N1CCC[C@H]1C(=O)N[C@@H](Cc1ccccc1)C(=O)N[C@@H](CCCN=C(N)N)C(N)=O
- pKd [10]: 8.70
- pKd [11]: 7.82

Molecule: CCCCCCCCCCCCCCCC(=O)NCCCC[C@H](NC(=O)[C@H](CCCCN)NC(=O)[C@H](CCCCN)NC(=O)[C@H](CC(C)C)NC(=O)[C@H](CC(C)C)NC(=O)[C@H](Cc1ccc(O)cc1)NC(=O)CNC(=O)[C@H](C)NC(=O)[C@H](CO)NC(=O)[C@H](CC(N)=O)NC(=O)[C@H](CC(C)C)NC(=O)[C@@H](NC(=O)[C@H](Cc1c[nH]c2ccccc12)NC(=O)CNC)[C@@H](C)O)C(=O)N[C@@H](CCCCN)C(N)=O
- Activity [8]: Active
- pKi [3]: 6.51
- Activity [9]: Active
- pKi [4]: 5.88
- half-life [6]: > 10 h
- Activity [7]: inactive

Molecule: CSCC[C@H](NC(=O)[C@H](CC(C)C)NC(=O)CNC(=O)[C@H](Cc1ccccc1)NC(=O)[C@H](Cc1ccccc1)NC(=O)[C@H](CCC(N)=O)NC(=O)[C@H](CCC(N)=O)NC(=O)[C@@H]1CCCN1C(=O)CNC(=O)[C@H](CC(C)C)NC(=O)[C@H](CC(C)C)NC(=O)[C@H](Cc1ccc(O)cc1)NC(=O)CNC(=O)[C@H](C)NC(=O)[C@H](CO)NC(=O)[C@H](CC(N)=O)NC(=O)[C@H](CC(C)C)NC(=O)[C@@H](NC(=O)[C@H](Cc1c[nH]c2ccccc12)NC(=O)CN)[C@@H](C)O)C(N)=O [GALANTIDE]
- pKd [10]: 9.00
- pKd [11]: 7.40

Molecule: CCCCCCCCCCCCCCCC(=O)NCCCC[C@H](NC(=O)[C@H](CCCCN)NC(=O)[C@H](CCCCN)NC(=O)[C@@H]1CCCN1C(=O)CNC(=O)[C@H](CC(C)C)NC(=O)[C@H](CC(C)C)NC(=O)[C@H](Cc1ccc(O)cc1)NC(=O)CNC(=O)[C@H](C)NC(=O)[C@H](CO)NC(=O)[C@H](CC(N)=O)NC(=O)[C@H](CC(C)C)NC(=O)[C@@H](NC(=O)[C@H](Cc1c[nH]c2ccccc12)NC(=O)CNC)[C@@H](C)O)C(=O)N[C@@H](CCCCN)C(N)=O
- Activity [8]: Active
- Activity [1]: Active
- ED50 [12]: 0.8 mg/kg
- logD [2]: 1.26
- TD50 [13]: 21 mg/kg
- Activity [9]: Active
- pKi [4]: 7.29
- half-life [6]: 9.4 h
- Activity [7]: inactive

Molecule: CC(C)C[C@H](NC(=O)[C@H](CC(C)C)NC(=O)[C@H](Cc1ccc(O)cc1)NC(=O)CNC(=O)[C@H](C)NC(=O)[C@H](CO)NC(=O)[C@H](CC(N)=O)NC(=O)[C@H](CC(C)C)NC(=O)[C@@H](NC(=O)[C@H](Cc1c[nH]c2ccccc12)NC(=O)CN)[C@@H](C)O)C(=O)NCC(=O)N1CCC[C@H]1C(=O)N[C@@H](Cc1cnc[nH]1)C(=O)N[C@@H](C)C(=O)N[C@H](C(N)=O)C(C)C
- Activity [8]: inactive
- ED50 [14]: 1.7 nmol
- Activity [1]: inactive
- logD [2]: 0.66
- Activity [9]: inactive
- Activity [5]: inactive
- half-life [6]: 0.13 h
- Activity [7]: inactive

Molecule: H-GWTLNSAGYLLGPHAVGNHRSFSDKNGLT-OH
- pKd [10]: 8.64
- pKd [11]: 7.16

Second part, led by results:

- logD [2]: 0.4
- pKi [3]: 9.40
- pKi [4]: 7.62
- half-life [6]: 4.6 h
Molecule: CNCC(=O)N[C@@H](Cc1c[nH]c2ccccc12)C(=O)N[C@H](C(=O)N[C@@H](CC(C)C)C(=O)N[C@@H](CC(N)=O)C(=O)N[C@@H](CO)C(=O)N[C@@H](C)C(=O)NCC(=O)N[C@@H](Cc1ccc(O)cc1)C(=O)N[C@@H](CC(C)C)C(=O)N[C@@H](CC(C)C)C(=O)NCC(=O)N1CCC[C@H]1C(=O)N[C@@H](CCCCN)C(=O)N[C@@H](CCCCN)C(=O)N[C@@H](CCCCN)C(=O)N[C@@H](CCCCN)C(N)=O)[C@@H](C)O
- Activity [1]: inactive
- Activity [5]: inactive
- Activity [7]: inactive

- pKi [3]: 7.67
- pKi [4]: 7.29
- half-life [6]: > 10 h
Molecule: CCCCCCCCCCCCCCCC(=O)NCCCC[C@H](NC(=O)[C@H](CCCCN)NC(=O)[C@H](CCCCN)NC(=O)[C@@H]1CCCN1C(=O)CNC(=O)[C@H](CC(C)C)NC(=O)[C@H](CC(C)C)NC(=O)[C@H](Cc1ccc(O)cc1)NC(=O)CNC(=O)[C@H](C)NC(=O)[C@H](CO)NC(=O)[C@H](CC(N)=O)NC(=O)[C@H](CC(C)C)NC(=O)[C@@H](NC(=O)[C@H](Cc1c[nH]c2ccccc12)NC(=O)CCCCCN)[C@@H](C)O)C(=O)N[C@@H](CCCCN)C(N)=O
- Activity [5]: Active

- pKi [3]: 7.59
- pKi [4]: 6.97
- half-life [6]: > 10 h
Molecule: CCCCCCCCCCCCCCCC(=O)NCCCC[C@H](NC(=O)[C@@H]1CCCN1C(=O)CNC(=O)[C@H](CC(C)C)NC(=O)[C@H](CC(C)C)NC(=O)[C@H](Cc1ccc(O)cc1)NC(=O)CNC(=O)[C@H](C)NC(=O)[C@H](CO)NC(=O)[C@H](CC(N)=O)NC(=O)[C@H](CC(C)C)NC(=O)[C@@H](NC(=O)[C@H](Cc1c[nH]c2ccccc12)NC(=O)CNC)[C@@H](C)O)C(=O)N[C@@H](CCCCN)C(=O)N[C@@H](CCCCN)C(=O)N[C@@H](CCCCN)C(N)=O
- Activity [1]: inactive
- Activity [5]: inactive
